In assay [1] the target is Glutamate NMDA receptor; GRIN1/GRIN2B (Homo sapiens, UniProt Q05586+Q13224). Kind of assay: Inhibition of NMDA-evoked increased intracellular [Ca2+] in cells expressing NR1/NR2B receptor. Type of assay: cell-based.
In assay [2] the target is Glutamate [NMDA] receptor. Kind of assay: Inhibition of [3H]-Ro-25-6981 binding to NMDA receptor. It is filed as protein-complex assay.
The test system of assay [3] is Mus musculus. Kind of assay: In vivo analgesic activity was tested using formalin test in mouse upon p.o. administration. It is filed as functional. The following applies: po. Put shortly:
(§1)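 Mice were pretreated orally with the compound suspended in 5% Tween-80, then given formalin into the hindpaw. Licking was counted 20–25 min after the formalin injection. Percentage inhibition was calculated for each dose, and the dose giving a half-maximal effect (ED50) was determined.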

In assay [4] the test system is Mus musculus. The experiment in a line: In vivo analgesic activity was tested using formalin test in mouse upon s.c. administration. As to conditions: sc. It is filed as functional.
Assay [5] relates to Mus musculus. Kind of assay: In vivo analgesic activity was tested using formalin test in mouse upon p.o. administration; IA is inactive. Type of assay: functional, organism-based. In outline:
as §1

Assay [6] has as its system Mus musculus. The experiment in a line: In vivo analgesic activity was tested using formalin test in mouse upon i.p. administration. Type of assay: functional. The following applies: ip. In outline: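 Mice were pretreated intraperitoneally before formalin injection into the hindpaw. Licking behaviour was counted 20–25 min after the formalin injection. Percentage inhibition was calculated per dose, and the ED50 (the dose producing a half-maximal effect) was derived.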

Each structure is given as a SMILES string. Active and inactive are the calls of the source. No cut-off for these calls is given here. A value given as a limit tells only on which side of the number the result lay.

Sequence of Glutamate NMDA receptor; GRIN1/GRIN2B (Q13224 whole entry, other chains not shown): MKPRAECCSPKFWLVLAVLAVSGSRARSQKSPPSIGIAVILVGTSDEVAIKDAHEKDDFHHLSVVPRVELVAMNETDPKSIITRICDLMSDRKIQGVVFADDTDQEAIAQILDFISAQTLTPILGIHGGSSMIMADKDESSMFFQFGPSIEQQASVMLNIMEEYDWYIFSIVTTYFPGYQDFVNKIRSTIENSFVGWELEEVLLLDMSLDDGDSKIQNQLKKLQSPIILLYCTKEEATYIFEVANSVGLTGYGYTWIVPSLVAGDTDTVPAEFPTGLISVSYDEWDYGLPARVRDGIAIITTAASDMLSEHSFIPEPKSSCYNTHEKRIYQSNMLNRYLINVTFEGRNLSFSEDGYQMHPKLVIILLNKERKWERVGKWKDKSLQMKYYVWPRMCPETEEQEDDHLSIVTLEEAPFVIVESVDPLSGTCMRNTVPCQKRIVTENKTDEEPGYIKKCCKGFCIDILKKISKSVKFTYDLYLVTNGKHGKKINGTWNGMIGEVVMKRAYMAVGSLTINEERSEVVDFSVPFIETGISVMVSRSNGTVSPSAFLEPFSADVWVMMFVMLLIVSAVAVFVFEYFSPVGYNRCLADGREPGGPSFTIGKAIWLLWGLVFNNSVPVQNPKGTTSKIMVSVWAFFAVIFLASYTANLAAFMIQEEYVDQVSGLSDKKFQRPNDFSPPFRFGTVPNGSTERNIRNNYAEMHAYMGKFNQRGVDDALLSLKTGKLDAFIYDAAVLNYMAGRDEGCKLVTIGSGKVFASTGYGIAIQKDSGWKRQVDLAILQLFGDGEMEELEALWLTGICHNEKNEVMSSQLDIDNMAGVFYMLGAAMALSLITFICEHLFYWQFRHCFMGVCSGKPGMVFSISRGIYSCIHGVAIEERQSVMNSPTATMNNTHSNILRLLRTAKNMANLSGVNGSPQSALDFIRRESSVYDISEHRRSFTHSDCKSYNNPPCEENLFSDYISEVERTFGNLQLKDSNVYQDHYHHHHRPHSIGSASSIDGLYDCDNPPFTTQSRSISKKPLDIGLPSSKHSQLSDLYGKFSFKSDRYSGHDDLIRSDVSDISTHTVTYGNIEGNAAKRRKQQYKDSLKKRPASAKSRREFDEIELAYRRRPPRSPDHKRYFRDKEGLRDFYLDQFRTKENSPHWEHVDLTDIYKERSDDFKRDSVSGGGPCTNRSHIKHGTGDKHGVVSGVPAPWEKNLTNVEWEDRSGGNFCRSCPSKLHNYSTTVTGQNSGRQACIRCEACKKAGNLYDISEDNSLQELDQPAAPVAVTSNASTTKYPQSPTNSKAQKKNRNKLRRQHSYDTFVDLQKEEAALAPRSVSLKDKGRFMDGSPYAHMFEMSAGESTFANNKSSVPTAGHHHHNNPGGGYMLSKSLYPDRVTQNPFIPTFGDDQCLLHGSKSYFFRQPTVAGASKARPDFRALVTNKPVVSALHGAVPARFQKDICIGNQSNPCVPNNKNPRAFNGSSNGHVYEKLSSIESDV

As to `O=C(Nc1ccc2[nH]c(=O)[nH]c2c1)C(=O)N1CCC(Cc2ccc(F)cc2)CC1`, the IC50 in assay [1] is 2 nM; in assay [2], 5 nM. This compound also returned a median effective dose (ED50) in the assay on Mus musculus [3] above 20 mg/kg.

As to `C[C@@H]([C@@H](O)c1ccc(O)cc1)N1CCC(O)(c2ccccc2)CC1` [TRAXOPRODIL], the ED50 in the assay with Mus musculus [3] and in the assay on Mus musculus [4] was above 20 mg/kg throughout.

On to `O=C(Nc1ccc2[nH]c(=O)oc2c1)C(=O)N1CCC(Cc2ccc(F)cc2)CC1` [RADIPRODIL], for which the IC50 worked out at 4 nM in assay [1] and 6 nM in assay [2]. This compound came in with an ED50 with Mus musculus [3] of 7.7 mg/kg.

Consider `Cc1ccc(CC2(O)CCN(CCOc3ccc(O)cc3)CC2)cc1`, for which the ED50 result in the assay with Mus musculus [5] is “inactive”. Further, in assay [1], the IC50 stood at 5 nM. Further, it took a dose of 5.9 mg/kg to reach the 50% effect level in the assay with Mus musculus [6] (ED50).

`O=C(Nc1ccc2[nH]c(=O)oc2c1)C(=O)N1CCC(Cc2ccccc2)CC1`: the IC50 turned out to be 3 nM in assay [1] and 8 nM in assay [2]. The compound further had an ED50 with Mus musculus [3] of 0.9 mg/kg.

Take `O=C(CCN1CCC(Cc2ccc(F)cc2)CC1)c1ccc2nc(O)oc2c1`: the figures for the IC50 in assay [1] and in assay [2] were 48 nM and 8 nM, respectively. In the assay on Mus musculus [3], this compound displayed an ED50 of 3.7 mg/kg.

Take `O=c1[nH]c2ccc([S+]([O-])CCN3CCC(Cc4ccc(F)cc4)CC3)cc2o1` (configuration not stated) [BESONPRODIL]: in the assay on Mus musculus [3], the ED50 stood at 2.4 mg/kg.

Regarding `O=C(Nc1ccc2[nH]c(=O)oc2c1)C(=O)N1CCC(Oc2ccc(Cl)cc2)CC1`, the IC50 stood at 7 nM in assay [1] and 40 nM in assay [2]. Also, the median effective dose (ED50) in the assay on Mus musculus [3] turned out to be 4.4 mg/kg.

Regarding `O=C(Nc1ccc(O)cc1)C(=O)N1CCC(Cc2ccccc2)CC1`, the IC50 was 31 nM in assay [1] and 16 nM in assay [2]. This compound came in with an ED50 with Mus musculus [3] of 9.4 mg/kg.

Take `Cc1ccc(CC2CCN(C(=O)C(=O)Nc3ccc4c(c3)CC(=O)N4)CC2)cc1`: the IC50 in assay [1] is 15 nM; in assay [2] it was 54 nM. In addition, in the assay with Mus musculus [3], the ED50 stood at 0.5 mg/kg.

`Cc1ccc(CC2CCN(C(=O)C(=O)Nc3ccc4c(c3)OCC(=O)N4)CC2)cc1`: the IC50 amounted to 18 nM in assay [1] and 17 nM in assay [2]. This compound also displayed an ED50 in the assay with Mus musculus [3] of 10 mg/kg.

In the case of `O=C(Nc1ccc2[nH]c(=O)sc2c1)C(=O)N1CCC(Cc2ccccc2)CC1`, the IC50 came to 9 nM in assay [1] and 17 nM in assay [2]. Moreover, in the assay with Mus musculus [3], the ED50 was 0.4 mg/kg.

On to `Cc1ccc(OC2CCN(C(=O)C(=O)Nc3ccc4[nH]c(=O)sc4c3)CC2)cc1`, for which the IC50 in assay [1] was 8 nM; in assay [2] it was 17 nM. Also, the ED50 with Mus musculus [3] was 0.2 mg/kg.

`O=C(c1cc2cc(O)ccc2[nH]1)N1CCC(Cc2ccccc2)CC1` returned an IC50 in assay [1] of 42 nM. The compound further yielded an ED50 in the assay on Mus musculus [3] of 1.4 mg/kg.

`O=C1Nc2ccc(NC(=O)C(=O)N3CCC(Cc4ccccc4)CC3)cc2CO1`: the IC50 in assay [1] was found to be 29 nM; in assay [2] it was 139 nM. The same compound yielded an ED50 with Mus musculus [3] below 0.1 mg/kg.

Turning to `C[C@@H](CN1CCC(Cc2ccccc2)CC1)[C@@H](O)c1ccc(O)cc1`, in the assay on Mus musculus [5], the ED50 result is “inactive”. The compound further came in with an ED50 in the assay on Mus musculus [6] of 5.1 mg/kg.

With `O=C(Nc1ccc2[nH]c(=O)[nH]c2c1)C(=O)N1CCC(Oc2ccc(Cl)cc2)CC1`, the IC50 came out at 8 nM in assay [1] and 26 nM in assay [2]. This compound had an ED50 in the assay with Mus musculus [3] above 20 mg/kg.

Take `O=C(Nc1ccc2[nH]c(=O)[nH]c2c1)C(=O)N1CCC(Cc2ccccc2)CC1`: the IC50 in assay [1] turned out to be 6 nM; in assay [2], 4 nM. The same compound showed an ED50 in the assay on Mus musculus [3] of 14 mg/kg.

With `Cc1ccc(OC2CCN(C(=O)C(=O)Nc3ccc4nc(S)[nH]c4c3)CC2)cc1`, the IC50 in assay [1] is 10 nM; in assay [2], 131 nM. In the assay with Mus musculus [3], this compound yielded an ED50 above 20 mg/kg.

For orientation: IC50 means the concentration needed to halve the response being measured. For orientation: ED50 means the dose at which the effect has come halfway, by size or by number of responders.
